Experimental data published in ChEMBL document CHEMBL1148054, “Chemical and bioactive constituents from Zanthoxylum simulans” (J Nat Prod, 1994).
Activity calls are given as the source filed them. No cut-off for these calls is given here.

Experiments:
Type in all cases: functional
[1] = tested on: HL-60; assay: Induction of cell differentiation in human HL60 cells assessed as alpha naphthyl esterase activity at 0.0001 uM after 4 days
Outline: (§1)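 HL-60 cells in RPMI 1640 with 5% heat-inactivated calf serum at 37° under 5% CO2. Log-phase cells diluted to 1.2×10^5 cells/ml and preincubated 18 h, then samples added in DMSO (final 0.1%, DMSO controls). Cells scored after 4 days.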

[2] = tested on: HL-60; assay: Induction of cell differentiation in human HL60 cells assessed as alpha naphthyl esterase activity at 0.001 uM after 4 days; outline: as §1
[3] = tested on: HL-60; assay: Induction of cell differentiation in human HL60 cells assessed as alpha naphthyl esterase activity at 0.01 uM after 4 days; outline: as §1
[4] = tested on: HL-60; assay: Induction of cell differentiation in human HL60 cells assessed as alpha naphthyl esterase activity at 0.1 uM after 4 days; outline: as §1
[5] = tested on: HL-60; assay: Induction of cell differentiation in human HL60 cells assessed as alpha naphthyl esterase activity at 1 uM after 4 days; outline: as §1
[6] = tested on: HL-60; assay: Induction of terminal cell differentiation in human HL60 cells at 0.0001 uM after 4 days by NBT reduction assay
Outline: (§2)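 Log-phase HL-60 cells (RPMI 1640, 5% heat-inactivated calf serum, 37°, 5% CO2) were diluted to 1.2×10^5 cells/ml, preincubated 18 h, then treated 4 days with samples in DMSO (final 0.1%; DMSO controls). 10^6 cells were mixed 1:1 with fresh PBS holding 2 mg/ml NBT and 5 μg/ml TPA, 1 h at 37°. Formazan-positive cells were counted microscopically as % NBT-positive.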

[7] = tested on: HL-60; assay: Induction of terminal cell differentiation in human HL60 cells at 0.001 uM after 4 days by NBT reduction assay; outline: as §2
[8] = tested on: HL-60; assay: Induction of terminal cell differentiation in human HL60 cells at 0.01 uM after 4 days by NBT reduction assay; outline: as §2
[9] = tested on: HL-60; assay: Induction of terminal cell differentiation in human HL60 cells at 0.1 uM after 4 days by NBT reduction assay; outline: as §2
[10] = tested on: HL-60; assay: Induction of terminal cell differentiation in human HL60 cells at 1 uM after 4 days by NBT reduction assay; outline: as §2
[11] = tested on: HL-60; assay: Induction of terminal cell differentiation in human HL60 cells assessed as inhibition of [3H]thymidine incorporation at 0.1 uM after 4 days; set-up: scale not given: the % may be the effect or the level left
Outline: (§3)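 HL-60 cells were kept in RPMI 1640 with 5% heat-inactivated calf serum and penicillin/streptomycin at 37° under 5% CO2. Log-phase cells were diluted to 1.2×10^5 cells/ml and preincubated 18 h. Samples were added in DMSO (final 0.1%; vehicle controls matched) for 4 days. Aliquots then got 0.5 μCi/ml [3H]thymidine for 16 h more, were harvested and scintillation-counted. % incorporation per 10^6 cells = sample DPM / DMSO-control DPM.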

[12] = tested on: HL-60; assay: Induction of terminal cell differentiation in human HL60 cells assessed as inhibition of [3H]thymidine incorporation at 0.01 uM after 4 days; set-up: scale not given: the % may be the effect or the level left; outline: as §3
[13] = tested on: HL-60; assay: Induction of terminal cell differentiation in human HL60 cells assessed as inhibition of [3H]thymidine incorporation at 0.001 uM after 4 days; set-up: scale not given: the % may be the effect or the level left; outline: as §3
[14] = tested on: HL-60; assay: Induction of terminal cell differentiation in human HL60 cells assessed as inhibition of [3H]thymidine incorporation at 0.0001 uM after 4 days; set-up: scale not given: the % may be the effect or the level left
Outline: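 After 4-day sample treatment, 100 μl of HL-60 cells pulsed with 0.5 μCi/ml [3H]thymidine (65 Ci/mmol) for 16 h. Cells harvested and counted by liquid scintillation. Incorporation per 10^6 cells given as sample DPM divided by DMSO-control DPM.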

[15] = tested on: HL-60; assay: Induction of terminal cell differentiation in human HL60 cells assessed as inhibition of [3H]thymidine incorporation at 1 uM after 4 days; set-up: scale not given: the % may be the effect or the level left; outline: as §3
[16] = tested on: HL-60; assay: Induction of terminal cell differentiation in human HL60 cells assessed as naphthol AS-D chloroacetate esterase activity at 1 uM after 4 days
Outline: (§4)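 HL-60 cells were grown in RPMI 1640 with 5% heat-inactivated calf serum at 37°, 5% CO2. They were diluted to 1.2×10^5 cells/ml, preincubated 18 h, then exposed 4 days to DMSO-dissolved samples (final DMSO 0.1%, matched vehicle controls). Specific esterase (naphthol AS-D chloroacetate) was scored cytochemically with a commercial kit as the percentage of differentiated cells.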

[17] = tested on: HL-60; assay: Induction of terminal cell differentiation in human HL60 cells assessed as naphthol AS-D chloroacetate esterase activity at 0.1 uM after 4 days; outline: as §4
[18] = tested on: HL-60; assay: Induction of terminal cell differentiation in human HL60 cells assessed as naphthol AS-D chloroacetate esterase activity at 0.01 uM after 4 days; outline: as §4
[19] = tested on: HL-60; assay: Induction of terminal cell differentiation in human HL60 cells assessed as naphthol AS-D chloroacetate esterase activity at 0.001 uM after 4 days; outline: as §4
[20] = tested on: HL-60; assay: Induction of terminal cell differentiation in human HL60 cells assessed as naphthol AS-D chloroacetate esterase activity at 0.0001 uM after 4 days; outline: as §4
[21] = tested on: HL-60; assay: Induction of terminal cell differentiation in human HL60 cells assessed as cell viability at 1 uM by trypan blue exclusion method; conditions: read-out: Activity
Outline: (§5)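 HL-60 cells preincubated 18 h at 1.2×10^5 cells/ml, then exposed 4 days to samples in DMSO (final 0.1%). Viability by trypan blue exclusion: viable/(viable+dead)×100. Cell counts also taken after 4 days.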

[22] = tested on: HL-60; assay: Induction of terminal cell differentiation in human HL60 cells assessed as cell viability at 0.1 uM by trypan blue exclusion method; conditions: read-out: Activity; outline: as §5
[23] = tested on: HL-60; assay: Induction of terminal cell differentiation in human HL60 cells assessed as cell viability at 0.01 uM by trypan blue exclusion method; conditions: read-out: Activity; outline: as §5
[24] = tested on: HL-60; assay: Induction of terminal cell differentiation in human HL60 cells assessed as cell viability at 0.001 uM by trypan blue exclusion method; conditions: read-out: Activity; outline: as §5
[25] = tested on: HL-60; assay: Induction of terminal cell differentiation in human HL60 cells assessed as cell viability at 0.0001 uM by trypan blue exclusion method; conditions: read-out: Activity; outline: as §5
[26] = tested on: Platelet; assay: Antiplatelet activity against rabbit platelet assessed as inhibition of arachidonic acid-induced platelet aggregation at 100 ug/ml; conditions: Oryctolagus cuniculus
[27] = tested on: Platelet; assay: Antiplatelet activity against rabbit platelet assessed as inhibition of collagen-induced platelet aggregation at 100 ug/ml; conditions: Oryctolagus cuniculus
[28] = tested on: Platelet; assay: Antiplatelet activity against rabbit platelet assessed as inhibition of platelet activating factor-induced platelet aggregation at 100 ug/ml; conditions: Oryctolagus cuniculus

Structure (SMILES): C=C1/C(=C\C=C2/CCC[C@]3(C)[C@@H]([C@H](C)CCCC(C)(C)O)CC[C@@H]23)C[C@@H](O)C[C@@H]1O [CALCITRIOL]
- Activity [1]: 2.5%
- Activity [2]: 14%
- Activity [3]: 68%
- Activity [4]: 90.1%
- Activity [5]: 95.3%
- Activity [6]: 8.8%
- Activity [7]: 28.5%
- Activity [8]: 73.3%
- Activity [9]: 80%
- Activity [10]: 90.5%
- Activity [11]: 92%
- Activity [12]: 58.3%
- Activity [13]: 32.3%
- Activity [14]: 6%
- Activity [15]: 95.3%
- Activity [16]: 2%
- Activity [17]: 2%
- Activity [18]: 4%
- Activity [19]: 4.6%
- Activity [20]: 5%
- viability at 1 µM [21]: 92%
- viability at 0.1 µM [22]: 95%
- viability at 0.01 µM [23]: 97%
- viability at 0.001 µM [24]: 99%
- viability at 0.0001 µM [25]: 98%

Structure (SMILES): COc1ccc2c(c1OC)C(CC1(C)C=Cc3c(c4cccc(OC)c4n(C)c3=O)O1)N(C)c1c-2ccc2cc3c(cc12)OCO3 (stereo not drawn)
- Activity [26]: inactive
- Activity [27]: inactive
- Activity [28]: inactive
